Results published in ChEMBL document CHEMBL3232820, “Improved total synthesis and biological evaluation of potent apratoxin S4 based anticancer agents with differential stability and further enhanced activity” (J Med Chem, 2014).
Activity calls are given as the source filed them. No cut-off for these calls is given here.

Columns and labels:
Liver [1] = assay: Metabolic stability in CD1 mouse liver microsomes assessed as compound remaining at 1 uM after 60 mins by HPLC-MS analysis; type: ADME; conditions: 1 h
Method in brief: (§1)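 Pooled female CD1 mouse liver microsomes, 0.5 mg/mL protein final, in 100 mM phosphate pH 7.4 at 37 °C; compound 1 μM final, with or without NADPH-regenerating system; 3 min to 2 h; quenched with ethyl acetate, harmine internal standard; HPLC-MS (MRM); % remaining versus t0 peak-area ratio; triplicate.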

Liver [2] = assay: Metabolic stability in CD1 mouse liver microsomes assessed as compound remaining at 1 uM after 5 mins by HPLC-MS analysis; type: ADME; method in brief: as §1
Liver [3] = assay: Metabolic stability in CD1 mouse liver microsomes assessed as compound remaining at 1 uM after 30 mins by HPLC-MS analysis in presence of NADPH; type: ADME; conditions: 0.5 h; method in brief: as §1
HCT-116 [4] = assay: Metabolic stability in human HCT116 cells at 25 ug/ml up to 24 hrs by HPLC-MS analysis; type: ADME, cell-based; conditions: hct-116, 24 h
Method in brief: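 HCT116 lysate diluted in 25 mM Tris-HCl pH 8.0 to 0.7 mg/mL protein, 100 μL; incubated with compound (10 μL of 25 μg/mL) 0.25 min to 24 h; ethyl acetate extraction with harmine; HPLC-MS (MRM); remaining amount from calibration curve.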

Liver [5] = assay: Metabolic stability in CD1 mouse liver microsomes assessed as compound remaining at 1 uM after 60 mins by HPLC-MS analysis in presence of NADPH; type: ADME; conditions: 1 h; method in brief: as §1
Liver [6] = assay: Metabolic stability in CD1 mouse liver microsomes assessed as compound remaining at 1 uM after 30 mins by HPLC-MS analysis; type: ADME; conditions: 0.5 h; method in brief: as §1
[7] = Half life in phosphate buffer at 25 ug/ml at pH 7.4 by HPLC-MS analysis; type: physicochemical
Method in brief: (§2)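 Compound (10 μL of 25 μg/mL) spiked into 100 μL of 100 mM phosphate buffer, pH 4.88 or pH 7.4, incubated 0.25 min to 24 h; ethyl acetate extraction with harmine internal standard; HPLC-MS (MRM); remaining amount from calibration curve.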

[8] = Half life in CD1 mouse liver microsomes at 1 uM by HPLC-MS analysis in presence of NADPH; type: ADME
Liver [9] = assay: Metabolic stability in CD1 mouse liver microsomes assessed as compound remaining at 1 uM after 5 mins by HPLC-MS analysis in presence of NADPH; type: ADME; method in brief: as §1
Liver [10] = assay: Metabolic stability in CD1 mouse liver microsomes assessed as compound remaining at 1 uM after 120 mins by HPLC-MS analysis in presence of NADPH; type: ADME; conditions: 2 h; method in brief: as §1
HCT-116 [11] = assay: Antiproliferative activity against human HCT116 cells after 48 hrs by MTT assay; type: functional, cell-based; conditions: HCT-116, 48 h
HCT-116 [12] = assay: Downregulation of human MET protein expression in HCT116 cells up to 10 uM after 24 hrs by Western blotting analysis; type: functional, cell-based
Method in brief: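 HCT116 cells seeded 4×10^5/well, treated next day with a concentration series (solvent control 1% EtOH) for 24 h; whole-cell lysates, equal protein by BCA, 4–12% SDS-PAGE, PVDF transfer, anti-Met immunoblot with chemiluminescent detection.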

Plasma = assay: Metabolic stability in mouse plasma at 25 ug/ml up to 24 hrs by HPLC-MS analysis; type: ADME, cell-free
Method in brief: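 Compound (10 μL of 25 μg/mL) added to 100 μL mouse serum, incubated 0.25 min to 24 h; ethyl acetate plus harmine quench/extraction, dried, reconstituted in acetonitrile; HPLC-MS (MRM); remaining amount from calibration curve.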

Liver [13] = assay: Metabolic stability in CD1 mouse liver microsomes assessed as compound remaining at 1 uM after 3 mins by HPLC-MS analysis in presence of NADPH; type: ADME; conditions: 0.05 h; method in brief: as §1
Liver [14] = assay: Metabolic stability in CD1 mouse liver microsomes assessed as compound remaining at 1 uM after 15 mins by HPLC-MS analysis; type: ADME; conditions: 0.25 h; method in brief: as §1
[15] = target: T1, Vascular endothelial growth factor A, long form (Homo sapiens, UniProt P15692); assay: Inhibition of VEGF-A production in human HCT116 cells after 12 hrs by alphaLISA assay; type: cell-based, HCT-116
T1 sequence (P15692 whole entry): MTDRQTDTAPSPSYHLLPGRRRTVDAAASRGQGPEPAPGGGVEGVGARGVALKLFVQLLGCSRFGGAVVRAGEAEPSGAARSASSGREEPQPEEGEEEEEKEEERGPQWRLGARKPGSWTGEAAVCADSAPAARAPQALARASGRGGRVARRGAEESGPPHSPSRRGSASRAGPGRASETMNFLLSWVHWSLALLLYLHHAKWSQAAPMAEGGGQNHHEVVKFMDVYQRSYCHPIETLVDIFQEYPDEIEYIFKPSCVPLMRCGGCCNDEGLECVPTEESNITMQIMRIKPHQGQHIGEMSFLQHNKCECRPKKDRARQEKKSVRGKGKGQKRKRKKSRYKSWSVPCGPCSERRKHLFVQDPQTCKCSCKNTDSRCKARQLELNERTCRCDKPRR

Liver [16] = assay: Metabolic stability in CD1 mouse liver microsomes assessed as compound remaining at 1 uM after 120 mins by HPLC-MS analysis; type: ADME; conditions: 2 h; method in brief: as §1
Liver [17] = assay: Metabolic stability in CD1 mouse liver microsomes assessed as compound remaining at 1 uM after 15 mins by HPLC-MS analysis in presence of NADPH; type: ADME; conditions: 0.25 h; method in brief: as §1
Liver [18] = assay: Metabolic stability in CD1 mouse liver microsomes assessed as compound remaining at 1 uM after 3 mins by HPLC-MS analysis; type: ADME; conditions: 0.05 h; method in brief: as §1
[19] = Half life in phosphate buffer at 25 ug/ml at pH 4.88 by HPLC-MS analysis; type: physicochemical; method in brief: as §2
Mus musculus [20] = assay: Toxicity in nu/nu mouse xenografted with human HCT116 cells assessed as abnormal behavior at 0.1 to 0.25 mg/kg, ip for 16 days; type: organism-based, HCT-116; design: dose 0.1-0.25 mg/kg, route intraperitoneal; conditions: in vivo, 384 h
HCT-116 [21] = assay: Antitumor activity against human HCT116 cells xenografted in ip dosed nu/nu mouse assessed as tumor growth inhibition administered for 16 days; type: functional, organism-based
Method in brief: (§3)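 Female nu/nu mice, 3–5 weeks old; 1×10^6 HCT116 cells in saline injected sc in left rear flank; daily ip 0.1 or 0.25 mg/kg (2 or 5 μg/mouse) or DMSO vehicle, 16 days; n = 7 treated, 6 vehicle; caliper volumes daily (W²×L×0.5); tumours starting above 100 mm³ excluded.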

HCT-116 [22] = assay: Downregulation of VEGFR2 protein expression in human HCT116 cells xenografted in nu/nu mouse at 0.25 mg/kg, ip for 16 days by immunoblotting analysis; type: functional, organism-based; design: dose 0.25 mg/kg
Method in brief: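 Xenograft tumours harvested at the end of the daily ip efficacy study in nu/nu mice bearing sc HCT116 tumours were analysed by immunoblotting with anti-VEGFR2 antibody.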

Mus musculus [23] = assay: Toxicity in nu/nu mouse xenografted with human HCT116 cells assessed as body weight loss at 0.1 to 0.25 mg/kg, ip for 16 days; type: organism-based, HCT-116; design: dose 0.1-0.25 mg/kg, route intraperitoneal; conditions: in vivo, 384 h
HCT-116 [24] = assay: Antitumor activity against human HCT116 cells xenografted in nu/nu mouse assessed as tumor growth inhibition at 0.1 mg/kg, ip for 16 days relative to control; type: functional; conditions: HCT-116, ip, 384 h, route intraperitoneal, read-out: TGI; method in brief: as §3

CC[C@H](C)[C@H]1C(=O)N2CCC[C@H]2C(=O)O[C@H](C(C)(C)C)C[C@@H](C)C[C@H](O)CC2=N[C@@H](CCC(=O)N[C@@H](Cc3ccc(OC)cc3)C(=O)N(C)[C@@H](C)C(=O)N1C)CS2
Stability (Liver [1]): 54.5%
Stability (Liver [2]): 60.5%
Stability (Liver [3]): 6.1%
Stability (HCT-116 [4]): Stable
Stability (Liver [5]): 5.41%
Stability (Liver [6]): 54.8%
half-life at 25 ug/ml [7]: > 24 h
half-life at 1 µM [8]: < 5 min
Stability (Liver [9]): 18.7%
Stability (Liver [10]): 4.3%
IC50 (HCT-116 [11]): 1.25 nM
Activity (HCT-116 [12]): Active
Stability (Plasma): Stable
Stability (Liver [13]): 54.95%
Stability (Liver [14]): 76.55%
IC50 [15]: 0.3 nM
Stability (Liver [16]): 53.85%
Stability (Liver [17]): 52.4%
Stability (Liver [18]): 66.6%
half-life at 25 ug/ml [19]: > 24 h

CC[C@H](C)[C@H]1C(=O)N2CCC[C@H]2C(=O)O[C@H](C(C)(C)C)C[C@@H](C)C[C@H](O)C(C)(C)C2=N[C@@H](CCC(=O)N[C@@H](Cc3ccc(OC)cc3)C(=O)N(C)[C@@H](C)C(=O)N1C)CS2
Stability (Liver [1]): 81.25%
Activity (Mus musculus [20]): Non-toxic
Stability (Liver [2]): 77.45%
TGI (HCT-116 [21]): Dose-dependent effect
Activity (HCT-116 [22]): Active
Stability (Liver [3]): 4.83%
Stability (HCT-116 [4]): Stable
Stability (Liver [5]): 3.55%
Stability (Liver [6]): 74.75%
half-life at 25 ug/ml [7]: > 24 h
half-life at 1 µM [8]: < 5 min
Activity (Mus musculus [23]): Non-toxic
Stability (Liver [9]): 17.3%
Stability (Liver [10]): 5.01%
IC50 (HCT-116 [11]): 1.99 nM
Activity (HCT-116 [12]): Active
Stability (Plasma): Stable
Stability (Liver [13]): 37.2%
Stability (Liver [14]): 63.45%
IC50 [15]: 0.47 nM
Stability (Liver [16]): 70.05%
Stability (Liver [17]): 8.28%
Stability (Liver [18]): 74.1%
half-life at 25 ug/ml [19]: > 24 h
inhibition in vivo at 0.1 mg/kg (HCT-116 [24]): 50%

CC[C@H](C)[C@H]1C(=O)N2CCC[C@H]2C(=O)O[C@H](C(C)(C)C)C[C@@H](C)C[C@H](O)[C@H](C)C2=N[C@H](CCC(=O)N[C@@H](Cc3ccc(OC)cc3)C(=O)N(C)[C@@H](C)C(=O)N1C)CS2
Stability (Liver [1]): 48.45%
Stability (Liver [2]): 71.4%
Stability (Liver [3]): 3.73%
Stability (HCT-116 [4]): Stable
Stability (Liver [5]): 6.06%
Stability (Liver [6]): 56.05%
half-life at 25 ug/ml [7]: > 24 h
half-life at 1 µM [8]: < 5 min
Stability (Liver [9]): 17.8%
Stability (Liver [10]): 5.63%
IC50 (HCT-116 [11]): 0.69 nM
Activity (HCT-116 [12]): Active
Stability (Plasma): Stable
Stability (Liver [13]): 51.4%
Stability (Liver [14]): 45.25%
IC50 [15]: 0.12 nM
Stability (Liver [16]): 56.25%
Stability (Liver [17]): 3.55%
Stability (Liver [18]): 83.1%
half-life at 25 ug/ml [19]: > 24 h

CC[C@H](C)[C@H]1C(=O)N2CCC[C@H]2C(=O)O[C@H](C(C)(C)C)C[C@@H](C)C[C@H](O)[C@H](C)C2=N[C@@H](CCC(=O)N[C@@H](Cc3ccc(OC)cc3)C(=O)N(C)[C@@H](C)C(=O)N1C)CS2 [APRATOXIN S4]
Stability (Liver [1]): 87.1%
Stability (Liver [2]): 70.8%
Stability (Liver [3]): 9.58%
Stability (HCT-116 [4]): Stable
Stability (Liver [5]): 10%
Stability (Liver [6]): 73.85%
half-life at 25 ug/ml [7]: > 24 h
half-life at 1 µM [8]: < 5 min
Stability (Liver [9]): 32.2%
Stability (Liver [10]): 6.02%
IC50 (HCT-116 [11]): 1.43 nM
Activity (HCT-116 [12]): Active
Stability (Plasma): Stable
Stability (Liver [13]): 39.55%
Stability (Liver [14]): 87.2%
IC50 [15]: 0.32 nM
Stability (Liver [16]): 55.25%
Stability (Liver [17]): 10.07%
Stability (Liver [18]): 87.05%
half-life at 25 ug/ml [19]: > 24 h
